“Also recorded” adds a separate entry of the source.
How the values were obtained:
recombinant human HDAC3 = recombinant human HDAC3 (Homo sapiens, UniProt O15379); experiment: HDAC3 inhibition, fluorogenic substrate Boc-Lys; type: biochemical
[1] = tested on: nuclear class I HDACs (acetylation status of histone H4) in SH-SY5Y cells; experiment: Western blot of acetylation of histone H4 in SH-SY5Y cells; type: cell-based; conditions: 24 h treatment
Summary of the method: (§1)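 SH-SY5Y cells were seeded at 1.0 x 10^5 cells/well and grown to 80% confluence in 1:1 DMEM:OPTI-MEM with 10% FBS and antibiotics. They were exposed to vehicle or rising concentrations of test compound for 24 h at 37 °C, 5% CO2, then lysed in RIPA with protease/phosphatase inhibitors. 20 µg of total protein (BCA) went to SDS-PAGE/PVDF, probed overnight at 4 °C for acetyl-α-tubulin or acetyl-histone H4, with GAPDH; chemiluminescence imaged by CCD.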

[2] = tested on: cytoplasmic HDAC6 (acetylation status of α-tubulin) in SH-SY5Y cells; experiment: Western blot of acetylation of α-tubulin in SH-SY5Y cells; type: cell-based; conditions: 24 h treatment
Summary of the method: as §1

human recombinant HDAC8 [3] = target: T1, human recombinant HDAC8 (Homo sapiens, UniProt Q9BY41); type: binding; conditions: denaturing conditions, excess of competitor (1f at 50 fold molar excess)
T1 sequence (Q9BY41 1-377): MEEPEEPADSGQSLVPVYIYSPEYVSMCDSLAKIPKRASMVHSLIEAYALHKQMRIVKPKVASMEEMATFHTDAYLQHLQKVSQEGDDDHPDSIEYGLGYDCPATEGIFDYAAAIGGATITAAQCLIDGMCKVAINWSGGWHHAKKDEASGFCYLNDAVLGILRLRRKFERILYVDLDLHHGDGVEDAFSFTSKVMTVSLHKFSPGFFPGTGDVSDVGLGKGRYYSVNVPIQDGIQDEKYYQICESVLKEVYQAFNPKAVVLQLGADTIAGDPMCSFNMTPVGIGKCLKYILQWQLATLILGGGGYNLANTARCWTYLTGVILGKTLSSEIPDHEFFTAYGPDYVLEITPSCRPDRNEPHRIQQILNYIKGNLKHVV

human recombinant HDAC8 [4] = target: T1, human recombinant HDAC8; experiment: HDAC8 inhibition, fluorogenic substrate Fluor de Lys; type: biochemical
Solubility = type: physicochemical; conditions: remark on the photolabeling competition experiment

Chain of recombinant human HDAC3 (O15379 whole entry): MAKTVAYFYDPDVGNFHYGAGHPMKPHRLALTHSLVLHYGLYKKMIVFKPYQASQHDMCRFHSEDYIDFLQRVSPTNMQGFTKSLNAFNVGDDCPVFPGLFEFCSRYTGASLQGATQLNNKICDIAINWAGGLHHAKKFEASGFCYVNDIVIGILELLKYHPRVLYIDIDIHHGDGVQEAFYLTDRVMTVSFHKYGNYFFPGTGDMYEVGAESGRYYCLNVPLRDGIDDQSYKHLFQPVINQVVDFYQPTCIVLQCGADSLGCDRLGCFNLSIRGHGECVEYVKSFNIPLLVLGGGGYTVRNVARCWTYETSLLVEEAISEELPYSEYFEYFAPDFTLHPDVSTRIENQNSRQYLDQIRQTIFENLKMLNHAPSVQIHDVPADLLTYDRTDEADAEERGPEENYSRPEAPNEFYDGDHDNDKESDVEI
Chain of recombinant human HDAC3 (Q9Y618 395-489 partner limits assumed): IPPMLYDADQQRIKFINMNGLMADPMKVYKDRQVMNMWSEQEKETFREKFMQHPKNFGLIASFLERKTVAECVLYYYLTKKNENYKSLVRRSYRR

SMILES | IC50 (recombinant human HDAC3) | Competition with probe 1b, effect on biotinylation of HDAC8 (human recombinant HDAC8 [3]) | also measured
COc1ccc(Cn2ccc3ccc(C(=O)NO)cc32)cc1 [PCI34051] | – | pronounced decrease in biotinylation | –
COC(=O)CCCCCCC(=O)Nc1ccc(OCc2ccccc2)cc1 [1e] | – | – | IC50 (human recombinant HDAC8 [4]): > 66 µM
CC(/C=C/C(=O)NO)=C\[C@@H](C)C(=O)c1ccc(N(C)C)cc1 [TSA, Trichostatin A] | – | pronounced decrease in biotinylation | –

Now from value to compound, other results behind:

IC50 (recombinant human HDAC3) | Competition with probe 1b, effect on biotinylation of HDAC8 (human recombinant HDAC8 [3]) | SMILES | also measured
> 66 µM | – | COc1cc(COc2ccc(NC(=O)CCCCCCC(=O)OCc3ccc(CN=[N+]=[N-])cc3)cc2)cc(N=[N+]=[N-])c1 [1i, 7-[4-(3-Azido-5-methoxybenzyloxy)phenylcarbamoyl]heptanoicacid-4-azidomethylbenzyl ester] | Acetylation status of histone H4 [1]: increase acetylation of H4; Deacetylation of α-tubulin [2]: did not inhibit; also recorded: not α tubulin
– | pronounced decrease in biotinylation | COC(=O)CCCCCCC(=O)Nc1ccc(OCc2cc(C)cc(C)c2)cc1 [1f, 7-[4-(3,5-Dimethyl-benzyloxy)phenylcarbamoyl]heptanoic acid methyl ester] | Solubility (Solubility): low solubility
> 66 µM | – | COc1cc(COc2ccc(NC(=O)CCCCCCC(=O)OCCN=[N+]=[N-])cc2)cc(N=[N+]=[N-])c1 [1h, 7-[4-(3-Azido-5-methoxybenzyloxy)phenylcarbamoyl]heptanoicacid-2-azidoethyl ester] | –

Source: paper PMC3472134 (Bioorganic & medicinal chemistry letters, 2012)
